Legend:
[1] = Displacement of 2-[125I]iodomelatonin from human MT1 receptor expressed in […] NIH3T3 cells after 90 mins; format: cell-based
Outline: (§1)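 Competition binding on membranes from NIH3T3 cells expressing the cloned human receptor (5−10 μg protein per tube). Incubation with 100 pM 2-[¹²⁵I]iodomelatonin for 90 min at 37 °C in 50 mM Tris-HCl, pH 7.4. Melatonin was tested at 10⁻¹⁰−10⁻⁶ M; nonspecific binding was defined with 10 μM melatonin. IC₅₀ came from nonlinear fitting and was converted to pKi by Cheng−Prusoff; values are means of ≥3 independent duplicate determinations.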

[2] = Antagonist activity at human MT1 receptor expressed in […] NIH3T3 cells after 30 mins by [35S]GTPgammaS binding assay relative to melatonin; format: functional
[3] = Displacement of 2-[125I]iodomelatonin from human MT2 receptor expressed in […] NIH3T3 cells after 90 mins; format: cell-based; outline: as §1
[4] = Antagonist activity at human MT2 receptor expressed in […] NIH3T3 cells after 30 mins by [35S]GTPgammaS binding assay relative to melatonin; format: functional
[5] = Partial agonist activity at human MT2 receptor expressed in […] NIH3T3 cells after 30 mins by [35S]GTPgammaS binding assay relative to melatonin; format: functional
[6] = Partial agonist activity at human MT1 receptor expressed in […] NIH3T3 cells after 30 mins by [35S]GTPgammaS binding assay relative to melatonin; format: functional

SMILES	pKi [1]	Intrinsic activity [2]	pKi [3]	Intrinsic activity [4]	Intrinsic activity [5]	Intrinsic activity [6]
CCC(=O)N[C@@H]1Cc2ccccc2[C@@H](c2ccccc2)C1	5.67	-0.23	6.1	-0.14	–	–
CCC(=O)N[C@@H]1Cc2ccccc2[C@H](c2ccccc2)C1	7.02	0.15	9.26	–	0.45	–
CCC(=O)N[C@H]1Cc2ccccc2[C@H](c2ccccc2)C1	6.89	–	8.02	–	0.48	0.33
CCC(=O)N[C@H]1Cc2ccccc2[C@@H](c2ccccc2)C1	6.59	0.06	7.01	0.11	–	–
CCC(=O)N[C@@H]1Cc2c(OC)cccc2[C@H](c2ccccc2)C1 (racemic)	7.83	0.2	10.22	–	0.44	–
CCC(=O)N[C@H]1Cc2c(OC)cccc2[C@H](c2ccccc2)C1 (racemic)	7.04	0.02	9.71	0.21	–	–
CCC(=O)N[C@@H]1Cc2c(Br)cccc2[C@H](c2ccccc2)C1 (racemic)	7.99	–	10.85	–	0.65	0.49
CCC(=O)N[C@@H]1Cc2ccccc2[C@H](c2ccccc2)C1 (racemic)	7.12	0.23	9.16	–	0.46	–
CCC(=O)N[C@H]1Cc2ccccc2[C@H](c2ccccc2)C1 (racemic)	6.65	–	8.06	–	0.4	0.41
CCC(=O)NC1=Cc2ccccc2C(c2ccccc2)C1 (racemic)	7.3	0.14	7.43	–	0.59	–
CCC(=O)NC1=Cc2c(OC)cccc2C(c2ccccc2)C1 (racemic)	6.74	–	7.11	–	0.49	0.32
CCC(=O)NCC1=Cc2ccccc2C(c2ccccc2)C1 (racemic)	7.69	0.01	8.46	0.02	–	–

Source: ChEMBL document CHEMBL1944504, “Toward the definition of stereochemical requirements for MT2-selective antagonists and partial agonists by studying 4-phenyl-2-propionamidotetralin derivatives” (J Med Chem, 2011)
